The results in this text go back to paper PMC3103050 (Genes to cells : devoted to molecular & cellular mechanisms, 2009).

B5: GST-REV1(826–1251) (domain or fragment, human, UniProt Q9UBZ9 826-1251, looked up)
chain: PTNLNPSTCPSRPSVQSSHFPSGSYSVRDVFQVQKAKKSTEEEHKEVFRAAVDLEISSASRTCTFLPPFPAHLPTSPDTNKAESSGKWNGLHTPVSVQSRLNLSIEVPSPSQLDQSVLEALPPDLREQVEQVCAVQQAESHGDKKKEPVNGCNTGILPQPVGTVLLQIPEPQESNSDAGINLIALPAFSQVDPEVFAALPAELQRELKAAYDQRQRQGENSTHQQSASASVPKNPLLHLKAAVKEKKRNKKKKTIGSPKRIQSPLNNKLLNSPAKTLPGACGSPQKLIDGFLKHEGPPAEKPLEELSASTSGVPGLSSLQSDPAGCVRPPAPNLAGAVEFNDVKTLLREWITTISDPMEEDILQVVKYCTDLIEEKDLEKLDLVIKYMKRLMQQSVESVWNMAFDFILDNVQVVLQQTYGSTLKVT

Like-named read-outs stand apart in the source and are kept apart here.

Experiment [1] deals with T1, His-REV1(1130–1251) (Homo sapiens, UniProt Q9UBZ9).
T1 sequence (Q9UBZ9 1130-1251): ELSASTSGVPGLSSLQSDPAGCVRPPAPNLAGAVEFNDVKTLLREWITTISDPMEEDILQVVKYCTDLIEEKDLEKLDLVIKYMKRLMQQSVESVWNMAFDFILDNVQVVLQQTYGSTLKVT
Put plainly: Surface plasmon resonance, His-REV1. Format: binding. The following applies: SPR, BIACORE 2000, CM5 chip; His-REV1(1130–1251) 1.1 µM in Fig. 2A. A digest of the protocol: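 SPR on BIACORE 2000. Synthetic peptides carrying an added N-terminal Cys were thiol-coupled to CM5 dextran. His-REV1(1130–1251) was cut from a GST-His fusion with Factor Xa, purified on Ni-NTA, then cleared of uncleaved fusion on glutathione resin. Varying concentrations were injected in 10 mM HEPES pH 7.5, 150 mM NaCl, 3 mM EDTA, 0.005% P20 at 20 µl/min, 25°C; contact 60 s, dissociation 120 s. Control-cell signal was subtracted. Kd came from equilibrium analysis of mean signals.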

For a further experiment, the system named is REV1(1130–1218). The experiment can be described thus: Surface plasmon resonance, REV1. Format: binding, human. The following applies: SPR; REV1 derivative lacking a portion essential for the interaction with Polκ; data not shown.
Experiment [2] addresses PCNA (Homo sapiens, UniProt P12004). Put plainly: Surface plasmon resonance, PCNA binding to immobilized peptides. The following applies: SPR; data not shown. In outline: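 PCNA binding by SPR against synthetic peptides that carry an added N-terminal Cys, coupled through the sulfhydryl to CM5 carboxylated dextran sensor chips by thiol activation chemistry. The peptide–protein signal minus the control-cell signal was analysed and scored + or −.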
(SPR reads the build-up and loss of mass on a sensor chip optically.)

The target of experiment [3] is T2, His-REV1(1130–1251) (human, UniProt Q9UBZ9 1130-1251).
T2 sequence (looked up): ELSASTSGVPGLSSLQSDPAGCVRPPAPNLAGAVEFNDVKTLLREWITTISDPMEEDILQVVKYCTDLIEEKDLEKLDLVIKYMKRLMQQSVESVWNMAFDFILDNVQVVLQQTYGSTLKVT
The experiment can be described thus: SPR.

The experiment “GST-REV1(826–1251)” has as its target B5. Put plainly: pull-down.
Another experiment has as its target T3, His-Polκ(1–615) (human, UniProt Q9UBT6 1-615).
T3 sequence (looked up): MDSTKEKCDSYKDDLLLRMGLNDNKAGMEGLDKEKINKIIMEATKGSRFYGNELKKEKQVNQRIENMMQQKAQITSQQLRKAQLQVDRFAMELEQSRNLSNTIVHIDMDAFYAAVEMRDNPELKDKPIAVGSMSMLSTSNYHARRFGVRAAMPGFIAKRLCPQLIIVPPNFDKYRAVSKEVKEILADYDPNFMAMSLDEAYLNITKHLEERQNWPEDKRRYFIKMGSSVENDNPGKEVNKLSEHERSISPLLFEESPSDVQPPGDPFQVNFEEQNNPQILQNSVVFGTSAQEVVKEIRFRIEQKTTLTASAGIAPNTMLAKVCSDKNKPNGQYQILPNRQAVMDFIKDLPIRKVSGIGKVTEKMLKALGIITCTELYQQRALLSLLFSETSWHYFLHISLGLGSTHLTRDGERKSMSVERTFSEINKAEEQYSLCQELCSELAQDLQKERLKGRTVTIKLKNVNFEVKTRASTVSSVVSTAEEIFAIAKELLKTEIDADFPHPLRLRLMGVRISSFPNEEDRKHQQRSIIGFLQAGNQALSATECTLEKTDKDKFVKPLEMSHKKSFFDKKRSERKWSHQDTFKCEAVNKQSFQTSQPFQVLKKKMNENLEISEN
Put plainly: pull-down.

In experiment [4] the target is T4, PCNA (UniProt P12004 1-261). Put plainly: SPR.
Experiment [5] deals with T4, PCNA. The experiment can be described thus: SPR. This is another data set of the same source.

T4 sequence (P12004 whole entry): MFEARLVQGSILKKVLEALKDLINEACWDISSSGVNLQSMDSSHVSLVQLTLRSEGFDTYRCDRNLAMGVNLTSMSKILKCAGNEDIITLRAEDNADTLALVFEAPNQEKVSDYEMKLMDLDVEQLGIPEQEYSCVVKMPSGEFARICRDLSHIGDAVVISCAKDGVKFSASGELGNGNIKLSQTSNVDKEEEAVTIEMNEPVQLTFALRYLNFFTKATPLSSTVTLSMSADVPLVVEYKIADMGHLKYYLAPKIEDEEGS
Sequence of PCNA (Homo sapiens, UniProt P12004) (P12004 whole entry, species assumed): as the sequence (P12004 whole entry) above

For CEMSHKKSAADKKRSER [κ560-575AA], on His-REV1(1130–1251) [1], the “Binding of His-REV1(1130–1251) / REV1-CTD to immobilized peptide (in words)” value is listed as “but not to κ560-575AA”. The “Interaction of REV1(1130–1218) with immobilized peptide (in words)” value in the experiment with REV1(1130–1218) is “failed to interact”.

With CKRPRPEGMQTLESAAKPLTH [η694-713AA], the “PCNA binding to immobilized peptide (in words)” value on PCNA [2] is reported as “failed to bind”.

In the case of CPLEMSHKKSFFDKK [κ558-571FF], the “Binding of His-REV1(1130–1251) / REV1-CTD to immobilized peptide (in words)” value at His-REV1(1130–1251) [1] was “failure of κ558-571FF to bind REV1-CTD”.

B1: κ560-575FF (peptide)
peptide: CEMSHKKSFFDKKRSER
In the experiment with His-REV1(1130–1251) [3], B1 returned a Kd of 7.6 µM.

B2: η524-539FF (peptide)
peptide: CQSTGTEPFFKQKSLLL
Turning to B2, binding with His-REV1(1130–1251) [3] was put at a Kd of 13 µM.

B3: κ564-575FF (peptide)
peptide: CKKSFFDKKRSER
For the molecule B3, the binding result with GST-REV1(826–1251) is “binds”.

B4: κ562-575FF (peptide)
peptide: CSHKKSFFDKKRSER
B4: the binding result with GST-REV1(826–1251) is reported as “binds”.

With B5, the binding result in the experiment with His-Polκ(1–615) is “binds”.

B6: ι539-554FF (peptide)
peptide: CASRGVLSFFSKKQMQD
Regarding B6, binding in the experiment with His-REV1(1130–1251) [3] was put at a Kd of 69 µM.

B7: η694-713FF (peptide)
peptide: CKRPRPEGMQTLESFFKPLTH
With B7, the equilibrium dissociation constant (Kd) in the experiment with PCNA [4] was around 0.3 µM; with PCNA [5] it was around 0.4 µM.

A word on the Kd: it is the equilibrium constant for the complex coming apart. Low values mean higher affinity, high ones lower affinity.
